Source: ChEMBL document CHEMBL1773037, “Evaluation of superior BACE1 cleavage sequences containing unnatural amino acids” (Bioorg Med Chem, 2011)
Active and inactive are the calls of the source. No cut-off for these calls is given here. Non-standard residues stand in square brackets, D forms with d. Residues, ends and D or L forms follow the SMILES beside them. 2Thi = N[C@@H](Cc1cccs1)C(=O)O; Phg = N[C@H](C(=O)O)c1ccccc1; Nva = CCC[C@H](N)C(=O)O

Tests used:
[1] = target: Beta-secretase 1 (Homo sapiens) (UniProt P56817); experiment: Activity of recombinant BACE assessed as retention time of C-terminal fragment by HPLC method
[2] = target: Beta-secretase 1 (Homo sapiens) (UniProt P56817); experiment: Activity of recombinant BACE assessed as retention time of substrate by HPLC method
[3] = target: Beta-secretase 1 (Homo sapiens) (UniProt P56817); experiment: Activity of recombinant BACE assessed as retention time of N-terminal fragment by HPLC method
[4] = target: Beta-secretase 1 (Homo sapiens) (UniProt P56817); experiment: Activity of recombinant BACE assessed as substrate cleavage after 1 hr by HPLC analysis
[5] = target: Beta-secretase 1 (Homo sapiens) (UniProt P56817); experiment: Activity of recombinant BACE assessed as substrate cleavage upto 3 hrs by HPLC analysis
Outline: (§1)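 Individually synthesized, purified substrates at 300 µM in 40 mM AcONa buffer, pH 4.5, 37 °C. rBACE1 used at 60 nM (P1, P4 substrates), 30 nM (P2, P3 substrates) or 10 nM (P1' substrates and the dodecapeptide). Aliquots taken at 0, 1 and 3 h, quenched with 7 M GuHCl, and the decrease in each substrate peak monitored by HPLC.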

[6] = target: Beta-secretase 1 (Homo sapiens) (UniProt P56817); experiment: Activity of recombinant BACE assessed as substrate cleavage at 300 uM after 3 hrs by HPLC analysis
Outline: as §1

Beta-secretase 1 (Homo sapiens), sequence (P56817 whole entry, the tested form may be a part): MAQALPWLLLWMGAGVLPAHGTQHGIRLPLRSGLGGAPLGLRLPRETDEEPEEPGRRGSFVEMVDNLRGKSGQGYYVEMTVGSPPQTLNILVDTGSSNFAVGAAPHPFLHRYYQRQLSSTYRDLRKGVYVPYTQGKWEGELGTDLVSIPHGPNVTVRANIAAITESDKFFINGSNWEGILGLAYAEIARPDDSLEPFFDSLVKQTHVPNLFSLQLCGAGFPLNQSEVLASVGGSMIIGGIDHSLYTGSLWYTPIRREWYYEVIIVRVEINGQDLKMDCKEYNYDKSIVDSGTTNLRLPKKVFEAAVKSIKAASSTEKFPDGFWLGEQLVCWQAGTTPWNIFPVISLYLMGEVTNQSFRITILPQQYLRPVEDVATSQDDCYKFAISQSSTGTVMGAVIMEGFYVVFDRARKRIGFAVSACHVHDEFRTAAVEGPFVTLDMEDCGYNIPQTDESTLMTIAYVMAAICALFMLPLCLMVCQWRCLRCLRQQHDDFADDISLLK

retention time [1] [h]	retention time [2] [h]	retention time [3] [h]	Activity [4] [%]	Activity [5] [%]	Activity [6]	Structure (SMILES)
0.082	0.297	0.289	20	–	–	CC[C@H](C)[C@H](N)C(=O)N[C@@H](CCCCN)C(=O)N[C@H](C(=O)N[C@@H](CCC(=O)O)C(=O)N[C@@H](CCC(=O)O)C(=O)N[C@H](C(=O)N[C@@H](CO)C(=O)N[C@@H](CCC(=O)O)C(=O)N[C@H](C(=O)N[C@@H](CC(N)=O)C(=O)N[C@@H](CC(C)C)C(=O)N[C@@H](CC(=O)O)C(=O)N[C@@H](C)C(=O)N[C@@H](CCC(=O)O)C(=O)N[C@@H](Cc1ccccc1)C(=O)N[C@@H](CCCNC(=N)N)C(=O)N[C@@H](Cc1cnc[nH]1)C(=O)N[C@@H](CC(=O)O)C(=O)N[C@@H](CO)C(=O)NCC(N)=O)C(C)C)[C@@H](C)CC)[C@@H](C)O
0.217	0.487	0.429	–	10	50%	CC[C@H](C)[C@H](N)C(=O)N[C@@H](CO)C(=O)N[C@@H](CCC(=O)O)C(=O)N[C@H](C(=O)N[C@@H](CC(N)=O)C(=O)N[C@@H](CC(C)C)C(=O)N[C@@H](CC(=O)O)C(=O)N[C@@H](C)C(=O)N[C@@H](CCC(=O)O)C(=O)N[C@@H](Cc1ccccc1)C(=O)N[C@@H](CCCNC(=N)N)C(=O)N[C@@H](Cc1cnc[nH]1)C(N)=O)C(C)C (H-ISEVNLDAEFRH-NH2)

Continued, compound first:

Structure (SMILES)	retention time [1] [h]	retention time [2] [h]	retention time [3] [h]	Activity [4] [%]	Activity [5] [%]	Activity [6]
CCC[C@H](NC(=O)[C@H](Cc1cccs1)NC(=O)[C@H](Cc1cccs1)NC(=O)[C@@H](NC(=O)[C@H](CCC(=O)O)NC(=O)[C@H](CO)NC(=O)[C@@H](N)[C@@H](C)CC)[C@@H](C)CC)C(=O)N[C@@H](C)C(=O)N[C@@H](CCC(=O)O)C(=O)N[C@@H](Cc1ccccc1)C(=O)N[C@@H](CCCNC(=N)N)C(=O)N[C@@H](Cc1cnc[nH]1)C(N)=O (H-ISEI[2Thi][2Thi][Nva]AEFRH-NH2)	–	0.658	–	–	90	–
CC[C@H](C)[C@H](N)C(=O)N[C@@H](CO)C(=O)N[C@@H](CCC(=O)O)C(=O)N[C@H](C(=O)N[C@@H](CC(N)=O)C(=O)N[C@@H](Cc1cccs1)C(=O)N[C@@H](CC(=O)O)C(=O)N[C@@H](C)C(=O)N[C@@H](CCC(=O)O)C(=O)N[C@@H](Cc1ccccc1)C(=O)N[C@@H](CCCNC(=N)N)C(=O)N[C@@H](Cc1cnc[nH]1)C(N)=O)C(C)C (H-ISEVN[2Thi]DAEFRH-NH2)	0.217	0.483	0.429	–	–	70%
CC[C@H](C)[C@H](N)C(=O)N[C@@H](CO)C(=O)N[C@@H](CCC(=O)O)C(=O)N[C@H](C(=O)N[C@@H](CC(N)=O)C(=O)N[C@H](C(=O)N[C@@H](CC(=O)O)C(=O)N[C@@H](C)C(=O)N[C@@H](CCC(=O)O)C(=O)N[C@@H](Cc1ccccc1)C(=O)N[C@@H](CCCNC(=N)N)C(=O)N[C@@H](Cc1cnc[nH]1)C(N)=O)c1ccccc1)C(C)C (H-ISEVN[Phg]DAEFRH-NH2)	0.217	0.459	–	–	–	Active
